Reference: ChEMBL document CHEMBL4354812, “N-Benzyl/Aryl Substituted Tryptanthrin as Dual Inhibitors of Indoleamine 2,3-Dioxygenase and Tryptophan 2,3-Dioxygenase” (J Med Chem, 2019)
The source made the active and inactive calls. The calls are words filed in the database; no cut-off is given here.

What was measured:
[1] = molecular target: T1, Tryptophan 2,3-dioxygenase (Homo sapiens, UniProt P48775); assay: Inhibition of human TDO transfected in HEK293 cells assessed as reduction in kynurenine production using L-tryptophan as substrate incubated for 12 hrs; type: cell-based
In short: (§1)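 U87 MG cells (hIDO2) or HEK293 cells (hTDO) were transiently transfected at 80% confluence, with empty vector as control. After 18 h, cells were seeded 2.5 × 10⁴/well in medium with 200 μM L-Trp. Compound serial dilutions were added after a further 6 h (IDO2) or 12 h (TDO). Reactions were stopped 24 h (IDO2) or 8 h (TDO) later with TCA, heated 65 °C 15 min, and Kyn read with DMAB at 492 nm. IC50 by nonlinear regression.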
Target sequence in this assay (P48775 whole entry): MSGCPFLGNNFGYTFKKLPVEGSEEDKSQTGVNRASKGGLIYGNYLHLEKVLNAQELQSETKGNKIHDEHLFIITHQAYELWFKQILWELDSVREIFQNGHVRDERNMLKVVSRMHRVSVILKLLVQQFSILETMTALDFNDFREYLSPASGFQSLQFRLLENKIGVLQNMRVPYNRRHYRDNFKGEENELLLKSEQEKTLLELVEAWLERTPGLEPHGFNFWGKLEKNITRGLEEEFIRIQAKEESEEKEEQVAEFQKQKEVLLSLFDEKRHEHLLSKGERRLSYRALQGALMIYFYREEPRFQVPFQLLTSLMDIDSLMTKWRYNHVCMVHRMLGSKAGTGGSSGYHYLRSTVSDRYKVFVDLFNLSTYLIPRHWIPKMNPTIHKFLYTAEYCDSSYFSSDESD

[2] = molecular target: T1, Tryptophan 2,3-dioxygenase; assay: Mixed uncompetitive inhibition of recombinant human TDO expressed in Escherichia coli BL21 (DE3) assessed as inhibition constant using varying concentration of L-tryptophan as substrate by Dixon plot analysis
In short: (§2)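 Enzymatic assays of the kynurenine-forming reaction were run with varying L-Trp. Ki was derived by plotting [S]/V against inhibitor concentration [I], with inhibition type assigned from the graphical pattern.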
Target sequence in this assay (P48775 whole entry): as above

[3] = molecular target: T2, Indoleamine 2,3-dioxygenase 1 (Homo sapiens, UniProt P14902); assay: Uncompetitive inhibition of recombinant human IDO1 expressed in Escherichia coli BL21 cells assessed inhibition constant using varying concentration of L-tryptophan as substrate by Dixon plot analysis; in short: as §2
Target sequence in this assay (P14902 whole entry): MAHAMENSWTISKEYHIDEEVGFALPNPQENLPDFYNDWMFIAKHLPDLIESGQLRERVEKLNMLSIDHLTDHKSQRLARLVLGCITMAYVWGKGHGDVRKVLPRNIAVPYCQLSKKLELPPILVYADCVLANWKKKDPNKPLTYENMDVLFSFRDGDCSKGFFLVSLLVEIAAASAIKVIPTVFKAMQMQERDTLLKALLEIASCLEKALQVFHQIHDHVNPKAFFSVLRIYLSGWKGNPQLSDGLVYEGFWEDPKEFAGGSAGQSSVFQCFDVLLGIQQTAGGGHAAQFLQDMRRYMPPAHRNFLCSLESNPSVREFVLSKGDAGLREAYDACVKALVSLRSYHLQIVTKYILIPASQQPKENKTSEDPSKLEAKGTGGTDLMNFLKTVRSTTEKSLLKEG

[4] = molecular target: T3, Indoleamine 2,3-dioxygenase 2 (Homo sapiens, UniProt Q6ZQW0); assay: Inhibition of human IDO2 transfected in human U87MG cells assessed as reduction in kynurenine production using L-tryptophan as substrate incubated with for 6 hrs; type: cell-based; in short: as §1
T3 sequence (Q6ZQW0 whole entry): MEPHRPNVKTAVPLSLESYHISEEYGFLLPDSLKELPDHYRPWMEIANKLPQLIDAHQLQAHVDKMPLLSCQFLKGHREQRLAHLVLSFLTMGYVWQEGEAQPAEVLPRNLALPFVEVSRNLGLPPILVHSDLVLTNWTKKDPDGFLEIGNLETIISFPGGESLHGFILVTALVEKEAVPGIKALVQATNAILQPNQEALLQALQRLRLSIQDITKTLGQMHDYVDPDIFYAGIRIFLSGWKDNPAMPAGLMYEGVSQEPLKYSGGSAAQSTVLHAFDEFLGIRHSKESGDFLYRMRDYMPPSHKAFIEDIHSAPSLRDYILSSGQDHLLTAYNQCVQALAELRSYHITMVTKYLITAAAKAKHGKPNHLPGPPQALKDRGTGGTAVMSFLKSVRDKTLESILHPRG

[5] = molecular target: T1, Tryptophan 2,3-dioxygenase; assay: Inhibition of recombinant human TDO expressed in Escherichia coli BL21 (DE3) assessed as reduction in conversion of L-tryptophan to N-formyl kynurenine using L-tryptophan as substrate after 30 mins by methylene blue assay
Target sequence in this assay (P48775 whole entry): as the sequence (P48775 whole entry) above

[6] = molecular target: T3, Indoleamine 2,3-dioxygenase 2; assay: Uncompetitive inhibition of C-terminal His6-tagged human IDO2 (14 to 420 residues) expressed in Escherichia coli BL21 (DE3) assessed as inhibition constant using varying concentration of L-tryptophan as substrate by Dixon plot analysis; in short: as §2
[7] = molecular target: T1, Tryptophan 2,3-dioxygenase; assay: Uncompetitive inhibition of recombinant human TDO expressed in Escherichia coli BL21 (DE3) assessed as assessed as inhibition constant using varying concentration of L-tryptophan as substrate by Dixon plot analysis; in short: as §2
Target sequence in this assay (P48775 whole entry): as above

[8] = molecular target: T2, Indoleamine 2,3-dioxygenase 1; assay: Inhibition of IDO1 in IFN-gamma stimulated human HeLa cells assessed as reduction in kynurenine production incubated for 18 hrs; type: cell-based
In short: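 HeLa cells were seeded 25 000/well overnight, then exposed to inhibitor dilutions with 100 ng/mL human IFN-γ (final) for 18 h at 37 °C. Medium was treated with TCA at 50 °C for 30 min to hydrolyze NFK to Kyn. Kyn was read with 2% DMAB at 492 nm. IC50 by nonlinear regression.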
Target sequence in this assay (P14902 whole entry): as the sequence (P14902 whole entry) above

[9] = molecular target: T3, Indoleamine 2,3-dioxygenase 2; assay: Inhibition of C-terminal His6-tagged human IDO2 (14 to 420 residues) expressed in Escherichia coli BL21 (DE3) assessed as reduction in conversion of L-tryptophan to N-formyl kynurenine using L-tryptophan as substrate after 30 mins by methylene blue dye based microplate reader analysis
In short: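 Recombinant enzyme with L-Trp substrate, ascorbic acid 40 mM, methylene blue 20 μM and catalase 200 μg/mL in potassium phosphate buffer. Conditions were pH 7.0 with 400 μM L-Trp for TDO, and pH 7.5 with 30 mM L-Trp for IDO2. Reaction ran 30 min at 37 °C, stopped with TCA, heated 65 °C 15 min. Kyn detected with DMAB at 492 nm. IC50 by nonlinear regression.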

[10] = molecular target: T3, Indoleamine 2,3-dioxygenase 2; assay: Noncompetitive inhibition of C-terminal His6-tagged human IDO2 (14 to 420 residues) expressed in Escherichia coli BL21 (DE3) assessed as inhibition constant using varying concentration of L-tryptophan as substrate by Dixon plot analysis; in short: as §2
[11] = molecular target: T2, Indoleamine 2,3-dioxygenase 1; assay: Noncompetitive inhibition of recombinant human IDO1 expressed in Escherichia coli BL21 cells assessed inhibition constant using varying concentration of L-tryptophan as substrate by Dixon plot analysis; in short: as §2
Target sequence in this assay (P14902 whole entry): as above

[12] = molecular target: T4, Indoleamine 2,3-dioxygenase 2 (Homo sapiens) (UniProt Q6ZQW0); assay: Binding affinity to human IDO2 assessed as change in spectral signal at 200 uM by CPMG NMR spectrometry analysis
T4 sequence (whole entry): T3 sequence (Q6ZQW0 whole entry)

[13] = tested on: H22; assay: Antitumor activity against mouse H22 cells implanted in Kunming mouse assessed as reduction in tumor volume at 100 mg/kg, po qd administered for 2 weeks and measured at 2 days interval during compound dosing relative to control; type: functional; design: scale not given: the % may be the effect or the level left
In short: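 H22 ascites cells (2 × 10⁶/mouse) passaged twice intraperitoneally in Kunming mice, diluted in saline, then implanted sc into the right forelimb (2 × 10⁶ cells). Therapy began once the tumor reached 5 mm diameter: oral dosing once daily in 0.5% CMC-Na, vehicle controls, for 2 weeks. Calipers every 2 days; volume = long × short²/2. n = 9−10 mice/group.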

[14] = tested on: H22; assay: Antitumor activity against mouse H22 cells implanted in Kunming mouse assessed as reduction in tumor weight at 100 mg/kg, po qd administered for 2 weeks and measured post-treatment; type: functional, organism-based
In short: (§3)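 Tumor cells (LLC, or H22 ascites cells after two intraperitoneal passages in Kunming mice) injected sc into the right forelimb at 2 × 10⁶ per mouse, in female 6–8-week C57BL/6 or Kunming mice. Oral dosing once daily began at 5 mm tumor diameter and continued 2 weeks. Vehicle was 0.5% CMC-Na. Volume was read by caliper every 2 days as long × short²/2. Tumors were weighed at sacrifice. n = 9–10/group.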

[15] = organism: Homo sapiens; assay: Inhibition of IDO1/TDO in IFNgamma-treated human HeLa cells assessed as T cell proliferation at 1 uM measured after 2 days in presence of IL-2, anti-CD3 and IFN-gamma by CFSE dye based flow cytometry analysis (reference value: 11.7 %); design: scale not given: the % may be the effect or the level left
In short: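 CFSE-labelled human PBMC lymphocytes (1 × 10⁶/well) were cocultured with HeLa cells (2 × 10⁵/well), a 5:1 ratio, in 150 U/mL IL-2, 100 ng/mL anti-CD3 and 60 ng/mL IFN-γ. Compound was tested at 40 nM, 200 nM, 500 nM or 1 μM. Proliferation was read by flow cytometry after 2 days, three independent experiments.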

[16] = tested on: Lewis lung carcinoma cell line; assay: Antitumor activity against mouse LLC cells implanted in C57BL/6 mouse assessed as reduction in tumor weight at 100 mg/kg, po qd administered for 2 weeks and measured post-treatment; type: functional, organism-based; in short: as §3
[17] = molecular target: T1, Tryptophan 2,3-dioxygenase; assay: Binding affinity to human TDO assessed as change in spectral signal at 200 uM by CPMG NMR spectrometry analysis
Target sequence in this assay (P48775 whole entry, looked up): as the sequence (P48775 whole entry) above

[18] = tested on: Mus musculus; assay: In vivo blockade of kynurenine pathway in Kunming mouse implanted with mouse H22 cells assessed as increase in tryptophan level in serum at 100 mg/kg, po qd for 2 weeks by HPLC analysis; type: functional, organism-based
In short: (§4)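 H22 tumor-bearing Kunming mice received oral dosing once daily in 0.5% CMC-Na for 2 weeks. Serum Trp and Kyn were measured by HPLC on a C18 column with 15 mM sodium acetate (pH 3.6) containing 4% acetonitrile, UV detection at 280 and 360 nm. Kyn/Trp ratio calculated. n = 9–10/group.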

[19] = molecular target: T1, Tryptophan 2,3-dioxygenase; assay: Binding affinity to human TDO at 200 uM by STD NMR spectrometry analysis
Target sequence in this assay (P48775 whole entry, looked up): as the sequence (P48775 whole entry) above

[20] = tested on: Lewis lung carcinoma cell line; assay: Antitumor activity against mouse LLC cells implanted in C57BL/6 mouse assessed as reduction in tumor volume at 100 mg/kg, po qd administered for 2 weeks and measured at 2 days interval during compound dosing relative to control; type: functional; design: scale not given: the % may be the effect or the level left; in short: as §3
[21] = molecular target: T4, Indoleamine 2,3-dioxygenase 2 (Homo sapiens); assay: Binding affinity to human IDO2 at 200 uM by STD NMR spectrometry analysis
[22] = tested on: Mus musculus; assay: In vivo blockade of kynurenine pathway in Kunming mouse implanted with mouse H22 cells assessed as decrease in kynurenine level in serum at 100 mg/kg, po qd for 2 weeks by HPLC analysis; type: functional, organism-based; in short: as §4
[23] = molecular target: T2, Indoleamine 2,3-dioxygenase 1; assay: Competitive inhibition of recombinant human IDO1 expressed in Escherichia coli BL21 cells assessed as apparent inhibition constant using varying concentration of L-tryptophan as substrate by Dixon plot analysis
Target sequence in this assay (P14902 whole entry): as the sequence (P14902 whole entry) above

[24] = molecular target: T2, Indoleamine 2,3-dioxygenase 1; assay: Inhibition of recombinant human IDO1 expressed in Escherichia coli BL21 cells assessed as reduction in conversion of L-tryptophan to N-formyl kynurenine using L-tryptophan as substrate after 30 mins by methylene blue dye based microplate reader analysis
Target sequence in this assay (P14902 whole entry): as above

[25] = molecular target: T2, Indoleamine 2,3-dioxygenase 1; assay: Binding affinity to heme in human IDO1 assessed as Soret band red shift from 405 nm to […] at 375 uM and pH 6.5 under normal atmospheric condition by UV-vis spectroscopy analysis
Target sequence in this assay (P14902 whole entry, looked up): as the sequence (P14902 whole entry) above

| IC50 [1] [µM] | Ki [2] [µM] | IC50 [4] [µM] | IC50 [5] [µM] | Ki [7] [µM] | IC50 ([8]; read-out: IC50) [µM] | IC50 [9] [µM] | SMILES | also measured |
| --- | --- | --- | --- | --- | --- | --- | --- | --- |
| 0.07 | 0.13 |  |  |  |  |  | CC(C)(C)OC(=O)N1CCN(Cc2ccc3nc4n(c(=O)c3c2)-c2ccc(F)cc2C4=O)CC1 |  |
| 0.47 |  | 48.7 | 6.75 | 18 | 2.96 | 82.6 | CN1CCN(c2ccc3nc4n(c(=O)c3c2)-c2ccccc2C4=O)CC1 | Ki ([3]; read-out: Ki): 7.57 µM; Ki [6]: 48.7 µM |
| 0.25 | 0.17 | 79 | 2.59 |  | 1.87 | 46.8 | CN1CCN(c2ccc3nc4n(c(=O)c3c2)-c2ccc(F)cc2C4=O)CC1 | Ki [10]: 19.9 µM; Ki ([11]; read-out: Ki): 6.92 µM |
|  |  |  |  |  |  |  | Cn1cc(C[C@H](N)C(=O)O)c2ccccc21 [(L)-1-METHYLTRYPTOPHAN] | Activity [12]: inactive; Activity [13]: 15.8%; Activity [14]: Active; Activity [15]: 15.8%; Activity [16]: Active; Activity [17]: inactive; Activity [18]: inactive; Activity [19]: inactive; Activity [20]: 33.6%; Activity [21]: inactive; Activity [22]: Active |
| 0.5 |  | 20.3 | 6.4 | 2.36 |  | 79.9 | O=C1c2cc(F)ccc2-n2c1nc1ccc(N3CCOCC3)cc1c2=O | Ki [3]: Not Active; Ki [23]: Not Active; IC50 [24]: Not Active; Ki [6]: 39.1 µM; IC50 ([8]; hela): Not Active; Ki [11]: Not Active |
| 0.27 |  | 90.9 | 3.82 | 1.24 | 0.59 | 91.3 | CN(C)c1ccc2nc3n(c(=O)c2c1)-c1ccc(F)cc1C3=O | Ki ([3]; read-out: Ki): 8.82 µM; Ki [10]: 45.3 µM |
| 0.06 | 0.09 |  |  |  |  |  | CN(C)Cc1ccc2nc3n(c(=O)c2c1)-c1ccc(F)cc1C3=O |  |
| 0.29 | 0.67 | 17.8 | 3.15 |  | 0.76 | 41.6 | O=C1c2cc(F)ccc2-n2c1nc1ccc(N3CCNCC3)cc1c2=O | Ki ([3]; read-out: Ki): 6.08 µM; Ki [6]: 36.9 µM |
| 3.7 |  | 22.2 | 10.1 | 1.56 | 2.24 | 40.1 | O=C1c2cc(F)ccc2-n2c1nc1ccc(N3CCCCC3)cc1c2=O | Ki ([3]; read-out: Ki): 4.34 µM; Ki [6]: 26.8 µM |
| 0.09 |  |  |  | 0.12 |  |  | O=C1c2cc(F)ccc2-n2c1nc1ccc(CN3CCNCC3)cc1c2=O |  |
| 0.07 |  |  |  | 0.34 |  |  | O=C1c2cc(F)ccc2-n2c1nc1ccc(CN3CCOCC3)cc1c2=O |  |
|  |  |  |  |  |  |  | NS(=O)(=O)NCCNc1nonc1/C(=N/O)Nc1ccc(F)c(Br)c1 | Activity [25]: Active |
|  |  |  |  |  |  | 10.3 | NS(=O)(=O)NCCNc1nonc1C(=NO)Nc1ccc(F)c(Br)c1 [EPACADOSTAT] |  |

| SMILES | IC50 [1] [µM] | Ki [2] [µM] | IC50 [4] [µM] | IC50 [5] [µM] | Ki [7] [µM] | IC50 ([8]; read-out: IC50) [µM] | IC50 [9] [µM] | also measured |
| --- | --- | --- | --- | --- | --- | --- | --- | --- |
| CN1CCN(Cc2ccc3nc4n(c(=O)c3c2)-c2ccccc2C4=O)CC1 | 0.18 | 0.42 |  |  |  | 0.18 |  |  |
